One compound from ChEMBL document CHEMBL2380219, “Physalin A induces apoptotic cell death and protective autophagy in HT1080 human fibrosarcoma cells” (J Nat Prod, 2013) can be followed below.

Active and inactive are the calls of the source. The calls are words filed in the database; no cut-off is given here.

For series [1], the system named is HT-1080. As to the kind of experiment: Induction of apoptosis in human HT1080 cells expressing beclin 1 siRNA assessed as increase in PARP cleavage at 10 uM after 24 hrs by Western blotting relative to control. The format is functional, cell-based. The gist of the method: (§1)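 Beclin 1 or nonspecific siRNA transfected into HT1080 cells (5 × 10^5 seeded a day earlier; transfection mixture for 7 h at 37 °C, then normal medium, 24 h before harvest). Cells then got 10 μM for 24 h. Adherent plus floating cells lysed in Hepes pH 7.4/Triton buffer at 4 °C for 60 min. Equal protein on 12% SDS-PAGE, nitrocellulose, ECL. Bands normalized to β-actin, n = 3.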
In general terms: In western blotting, separated proteins are transferred to a membrane and probed.

Series [2] deals with HT-1080. As to the kind of experiment: Induction of apoptosis in human HT1080 cells expressing beclin 1 siRNA assessed as increase in FAS protein expression at 10 uM after 24 hrs by Western blotting analysis relative to control. Type of series: functional, cell-based. In outline: as §1
The subject of series [3] is HT-1080. As to the kind of experiment: Induction of apoptosis in human HT1080 cells expressing beclin 1 siRNA assessed as reversal of beclin 1 upregulation at 10 uM after 24 hrs by Western blotting analysis relative to control. The format is functional, cell-based. The gist of the method: as §1
In series [4] the test system is HT-1080. The series can be described thus: Induction of apoptosis in human HT1080 cells expressing beclin 1 siRNA assessed as increase in apoptotic ratio at 10 uM after 24 hrs by propidium iodide staining-based FACS flow cytometric analysis relative to control. The format is functional, cell-based. The gist of the method: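 HT1080 cells transfected with beclin 1 or nonspecific siRNA (7 h at 37 °C, then 24 h in growth medium), then exposed to 10 μM for 24 h. Cells fixed in 70% ethanol at 4 °C for 18 h, washed, stained with PI 50 μg/mL plus RNase A 1 mg/mL. Apoptotic (sub-G1) fraction read by flow cytometry.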

For series [5], the system named is HT-1080. The series can be described thus: Induction of apoptosis in human HT1080 cells assessed as downregulation of ICAD at 10 uM pretreated with 3MA for 1 hr prior to compound addition measured after 24 hrs by Western blotting analysis. The format is functional, cell-based. The gist of the method:
(§2)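 HT1080 cells pretreated 1 h with 1 mM 3MA or 1 nM rapamycin, then co-incubated with 10 μM for 24 h. Adherent and floating cells lysed in Hepes pH 7.4/Triton buffer. 12% SDS-PAGE, nitrocellulose, antibodies against Fas, FADD, caspase-8, caspase-3, PARP and ICAD, ECL detection. Densities normalized to β-actin; n = 3.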

For series [6], the system named is HT-1080. As to the kind of experiment: Induction of apoptosis in human HT1080 cells assessed as increase in PARP cleavage at 10 uM pretreated with rapamycin for 1 hr prior to compound addition measured after 24 hrs by Western blotting analysis. Type of series: functional, cell-based. The gist of the method: as §2
For series [7], the system named is HT-1080. As to the kind of experiment: Induction of apoptosis in human HT1080 cells assessed as upregulation of FAS protein expression at 10 uM pretreated with rapamycin for 1 hr prior to compound addition measured after 24 hrs by Western blotting analysis. The format is functional, cell-based. In outline:
as §2

The subject of series [8] is HT-1080. The series can be described thus: Induction of autophagy in human HT1080 cells assessed as increase in autophagy ratio at 10 uM pretreated with rapamycin for 1 hr prior to compound addition measured after 24 hrs by MDC staining-based FACS flow cytometric analysis. The format is functional, cell-based. The gist of the method:
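HT1080 cells seeded at 3 × 10^5 per flask and grown 24 h. Pretreated 1 h with 1 mM 3MA or 1 nM rapamycin, then 10 μM for 24 h. Collected cells stained with 0.05 mM MDC at 37 °C for 1 h. MDC-positive ratio measured by flow cytometry, n = 3, mean ± SD.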
A general note: A flow cytometer gives signals particle by particle.

The test system of series [9] is HT-1080. As to the kind of experiment: Induction of autophagy in human HT1080 cells assessed as conversion from LC31to LC32 at 10 uM by Western blotting analysis. Type of series: functional, cell-based. The conditions noted are these: TDE = time-dependent effect. In outline: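 HT1080 cells exposed to 10 μM for 6, 12, 18 and 24 h, then lysed in Hepes pH 7.4/Triton buffer at 4 °C for 60 min. Equal protein run on 12% SDS-PAGE, blotted to nitrocellulose, probed for beclin 1 and LC3, ECL detection. Densities taken relative to β-actin, n = 3.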

Series [10] concerns HT-1080. The series can be described thus: Induction of apoptosis in human HT1080 cells assessed as appearance of cleaved procaspase-9 at 10 uM after 6 to 24 hrs by Western blotting analysis. Type of series: functional, cell-based. The gist of the method:
(§3)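 HT1080 cells treated with 10 μM for 6, 12, 18 and 24 h. Adherent and floating cells lysed 60 min at 4 °C in Hepes pH 7.4/1% Triton X-100 buffer with phosphatase and protease inhibitors. Equal protein run on 12% SDS-PAGE, transferred to nitrocellulose, probed with specific antibodies, HRP/ECL detection. Band density normalized to β-actin; n = 3.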

In series [11] the test system is HT-1080. As to the kind of experiment: Induction of apoptosis in human HT1080 cells assessed as change in procaspase-9 expression level at 10 uM after 6 to 24 hrs by Western blotting analysis. The format is functional, cell-based. The gist of the method:
as §3

Series [12] relates to HT-1080. The series can be described thus: Induction of apoptosis in human HT1080 cells assessed as increase in FADD protein expression at 10 uM after 6 to 24 hrs by Western blotting analysis. The format is functional, cell-based. In outline: as §3
The test system of series [13] is HT-1080. The series can be described thus: Cytotoxicity against human HT1080 cells assessed as growth inhibition at 10 uM pretreated with z-LEHD-FMK for 1 hr prior to compound addition measured after 24 hrs by MTT assay. The format is functional, cell-based. The gist of the method: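 HT1080 seeded 0.8 × 10^4 cells/well. MTT 2 h at 37 °C, formazan in DMSO, A492 read. Inhibition % calculated against untreated and blank wells.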
(In general: Tetrazolium dyes change colour on reduction, which living cells bring about.)

Series [14] has as its system HT-1080. As to the kind of experiment: Induction of apoptosis in human HT1080 cells assessed as appearance of granular apoptotic bodies at 10 uM after 24 hrs by acridine orange staining-based fluorescence microscopic analysis. Type of series: functional, cell-based. The gist of the method:
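HT1080 cells, 2 × 10^4/well, cultured 24 h, then exposed to 10 μM for 24 h. Stained with acridine orange 20 μg/mL for 15 min in the dark and examined by fluorescence microscopy at 200×.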

In series [15] the test system is PBMC. As to the kind of experiment: Cytotoxicity against human PBMC at 10 to 20 uM after 24 to 48 hrs by MTT assay. Type of series: cell-based. The gist of the method: (§4)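 PBMC from fresh blood of three healthy male donors. Blood diluted 1:3 in PBS, layered on Ficoll-Hypaque (1.077 g/mL), spun 900g 30 min. Band washed 400g 10 min, cells resuspended in complete RPMI-1640 in 96-well plates. Treated with 0, 10, 20, 40 or 80 μM for 24 and 48 h, then MTT. Means ± SD of three independent experiments.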

In series [16] the test system is PBMC. The series can be described thus: Cytotoxicity against human PBMC at 10 to 80 uM after 24 to 48 hrs by MTT assay. Type of series: cell-based. In outline:
as §4

Another series has as its system U-937. The series can be described thus: Cytotoxicity against human U937 cells assessed as growth inhibition after 24 hrs by MTT assay. Type of series: functional, cell-based. In outline:
(§5)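 Seeded 0.8 × 10^4 cells/well, cultured 24 h, then exposed to 0, 10, 20, 40 or 80 μM for 24 h (DMSO <0.05%) in RPMI 1640 or MEM with 10% FBS. Adherent lines rinsed with PBS, given MTT 2 h at 37 °C. Suspension lines (U937, HL60) given MTT 2 h, then centrifuged. Formazan dissolved in DMSO, A492 read. Inhibition % = (control − sample)/(control − blank) × 100.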

A further series deals with A375-S2. As to the kind of experiment: Cytotoxicity against human A375-S2 cells assessed as growth inhibition after 24 hrs by MTT assay. The format is functional, cell-based. In outline:
as §5

Turning to `C=C1C(=O)O[C@@H]2C[C@@]1(C)[C@@H]1C(=O)[C@]3(O)O[C@]14[C@@]2(C)OC(=O)[C@@]4(O)CC[C@H]1[C@H]3[C@H](O)C=C2CC=CC(=O)[C@@]21C` [PHYSALIN A], the result in the series on HT-1080 [1], in the series on HT-1080 [2], in the series on HT-1080 [3], in the series with HT-1080 [4], in the series on HT-1080 [5] and in the series with HT-1080 [8] was Active. In addition, the result with HT-1080 [12] and in the series with HT-1080 [14] was Active. Besides, the result in the series with HT-1080 [6], in the series with HT-1080 [7], in the series on HT-1080 [10] and with HT-1080 [11] was inactive. The Activity entry in the series on HT-1080 [9] was “tde”; in the series with PBMC [15], “Non-toxic”; in the series with PBMC [16], “Non-toxic”. For the same compound, the “growth inhibition (GI)” value in the series with HT-1080 [13] was “inactive”. The “growth inhibition (GI)” value in the series on U-937 and with A375-S2 was “Dose-dependent effect” each time.
